According to ChEMBL document CHEMBL1122327, “Replacement of aromatic or heteroaromatic groups in nonsteroidal antiinflammatory agents with the ferrocene group” (1983):
Activity calls are given as the source filed them. The calls are words filed in the database; no cut-off is given here.

How the values were obtained:
[1] = species: Homo sapiens; assay: Evaluated for the inhibition of platelet aggregation at dose of 100 uM; type: functional
Method in brief: (§1)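 Human platelet-rich plasma from citrated blood of volunteers who had taken no drugs for at least 10 days, adjusted to 300 000 platelets/μL with platelet-poor plasma. Compound added in PEG 300, then 8 min at 37 °C and 2 min equilibration with stirring at 1200 rpm. Collagen added to trigger aggregation. Maximum rise in light transmission measured within 1–2.5 h of the blood draw; % inhibition calculated against control.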

[2] = species: Homo sapiens; assay: Evaluated for the inhibition of platelet aggregation at dose of 20 uM; type: functional; method in brief: as §1
[3] = species: Homo sapiens; assay: Evaluated for the inhibition of serotonin release from platelets at dose of 100 uM; type: functional
Method in brief: (§2)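 Human platelet-rich plasma at 300 000 platelets/μL, loaded with [3H]5-HT (0.5 μM final, 50 μCi/μmol) for 30 min at room temperature. Compound added in PEG 300 and incubated 10 min at 37 °C, then stirred with collagen (1.6 μL/mL final) for 5 min. Reaction stopped with EDTA and samples centrifuged. Supernatant radioactivity counted by scintillation; % inhibition calculated against vehicle-treated plasma.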

[4] = test system: Rattus norvegicus; assay: Evaluated for the percentage inhibition by adjuvant arthritis test at a dose of 100 mg/kg administarted perorally; Inactive; type: functional, organism-based; parameters: dose 100 mg/kg
[5] = species: Homo sapiens; assay: Evaluated for the inhibition of serotonin release from platelets at dose of 20 uM; type: functional; method in brief: as §2
[6] = test system: Rattus norvegicus; assay: Evaluated for the percentage inhibition by adjuvant arthritis test at a dose of 50 mg/kg administarted perorally; Inactive; type: functional, organism-based; parameters: dose 50 mg/kg
[7] = test system: Rattus norvegicus; assay: Evaluated for the percentage inhibition by adjuvant arthritis test at a dose of 25 mg/kg administarted perorally; Inactive; type: functional, organism-based; parameters: dose 25 mg/kg
[8] = species: Homo sapiens; assay: percent inhibition of serotonin release from platelets at a concentration of 100 uM; type: functional
Method in brief: (§3)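 Human platelet-rich plasma at 300 000/μL, loaded with [3H]5-HT (0.5 μM final) for 30 min at room temperature. Compound in PEG 300 incubated 10 min at 37 °C, then stirred with collagen (1.6 μL/mL final) for 5 min and stopped with EDTA. After centrifugation, supernatant radioactivity was counted by scintillation. Percent inhibition calculated against vehicle-treated plasma.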

[9] = species: Homo sapiens; assay: percent inhibition of serotonin release from platelets at a concentration of 20 uM; type: functional; method in brief: as §3
[10] = species: Homo sapiens; assay: Percent inhibition of collagen-induced platelet aggregation at a concentration of 100 uM; type: functional
Method in brief: (§4)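 Human platelet-rich plasma from drug-free volunteers (citrated blood, 450 g spin), adjusted to 300 000 platelets/μL with platelet-poor plasma. Compound in PEG 300 preincubated 8 min at 37 °C, then 2 min equilibration with stirring at 1200 rpm. Aggregation triggered with collagen; maximum rise in light transmission read by aggregometer. Percent inhibition calculated against control. Runs done 1–2.5 h after blood draw.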

[11] = species: Homo sapiens; assay: Percent inhibition of collagen-induced platelet aggregation at a concentration of 20 uM; type: functional; method in brief: as §4
[12] = test system: Rattus norvegicus; assay: Evaluated for the percentage inhibition by adjuvant arthritis test at a dose of 50 mg/kg administarted perorally; type: functional; conditions: route oral

Row | Molecule | inhibition [1] | inhibition [2] | inhibition [3] | inhibition [4] | inhibition [5] | inhibition [6] | inhibition [7] | inhibition at 100 µM [8] | inhibition at 20 µM [9] | inhibition at 100 µM [10] | inhibition at 20 µM [11] | inhibition in vivo at 50 mg/kg [12]
1 | calcium salt of 4-Ferrocenoyl-1-methyl-1H-pyrrole-2-acetate | 3% | 2% | 12% | inactive | 10% | – | – | – | – | – | – | –
2 | (3-Ferrocenoyl-cyclopenta-2,4-dienyl)-acetic acid | 6% | 5% | 16% | inactive | 0% | – | – | – | – | – | – | –
3 | Methyl 5-Ferrocenoyl-1-methyl-1H-pyrrole-2-acetate | 6% | 0% | 0% | inactive | 3% | – | – | – | – | – | – | –
4 | 2-[2-(3-Cyclopenta-2,4-dienylmethyl-Ferrocenoyl)-2-oxo-ethyl]-benzoic acid | 28% | 7% | 0% | – | 3% | inactive | – | – | – | – | – | –
5 | 4-(3-Ferrocenoyl-cyclopenta-2,4-dienyl)-4-oxo-butyric acid | 8% | 0% | 64% | – | 29% | – | inactive | – | – | – | – | –
6 | [3-(Cyclopenta-2,4-ferrocenoyl)-4-(4-methyl-benzoyl)-cyclopenta-1,3-dienyl]-acetic acid | 6% | 2% | 23% | inactive | 0% | – | – | – | – | – | – | –
7 | Cc1ccc(C(=O)c2ccc(CC(=O)O)n2C)cc1 [TOLMETIN] | – | – | – | – | – | – | – | 88% | 90% | 85% | 74% | 34%
8 | CC(C(=O)O)c1ccc(-c2ccccc2)c(F)c1 (stereo unspecified) [FLURBIPROFEN] | – | – | – | – | – | – | – | 90% | 86% | 89% | 88% | 55%
9 | 4-Ferrocenoyl-1-methyl-1H-pyrrole-2-acetate | 27% | 20% | 60% | – | 32% | inactive | – | – | – | – | – | –
10 | 2-{5-[3-(4-Methyl-benzoyl)-Ferrocenoyl]-cyclopenta-1,3-dienyl}-acetamide | 15% | 4% | 34% | inactive | 0% | – | – | – | – | – | – | –
11 | O=C(O)CCC(=O)c1ccc(-c2ccccc2)cc1 [FENBUFEN] | – | – | – | – | – | – | – | – | – | – | – | 71%
